# Reference: PubChem BioAssay
# Activity calls are given as the source filed them.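 How the source made its calls, unless noted: active means inhibition of the reporter signal at or above 50%; inactive means inhibition below 50%.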
# How the values were obtained:
# [1] = inhibitors of TNFa-induced NFkB p65 translocation, primary screen, imaging, HUVEC, MLSMR starter and 10KST1 sets (AID 438;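 active means inhibition above 20% together with a positive visual image hit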;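 further: compound added about 3h40 before a 20 min TNFalpha stimulation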;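 on inhibition: signal is the nuclear over cytoplasmic p65 intensity ratio per well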); conditions: HUVEC TNFa-induced p65 nuclear translocation; cell count: measured here: nuclei count (cytotoxicity indicator), at 2.08 µM; inhibition: at 2 µM, stronger effect = higher value, 0% TNFa-plus-vehicle, 100% no-TNFa wells
# [2] = inhibitors of mutant huntingtin aggregation, primary screen, imaging, exon1htt(103Q)mCFP cells, high-content imaging (AID 483;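 active means visual image review flags a hit and inhibition of aggregation exceeds 20%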;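 further: compound exposure lasted 3 days before fixation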;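 on nuclei count: percent of the per-plate median nuclei count of sample wells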); conditions: exon1htt(103Q)mCFP cell line, aggregate imaging, at 2 µM; inhibition of aggregation: stronger effect = higher value; nuclei count: measured here: cell count, toxicity
# [3] = inhibitors of E-selectin induction by TNFa, primary screen, imaging, HUVEC, immunofluorescence, MLSMR starter and 10KST1 sets (AID 487;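 active means visually confirmed hit in the image check and inhibition above 20%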;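 on inhibition: signal is fraction of cell area covered by stained E-selectin grains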;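 on nuclei count: 100% = median nuclei count of all wells on the same plate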); conditions: HUVEC TNFalpha-induced E-selectin immunofluorescence imaging, at 2 µM; inhibition: stronger effect = higher value; nuclei count: measured here: cell number, toxicity
# [4] = target: Voltage-gated potassium channel subunit beta-2 (Rattus norvegicus) (UniProt P62483); experiment: KvBeta enzyme negative modulators, primary screen, biochemical, NADPH fluorescence (AID 622;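 active means fluorescence slope higher than the sample average by over 3 SD, cut at about -0.22 in these data, passing the limit was not always enough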;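 further: slope of raw intensity against log time taken from 70 to 1610 s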); conditions: recombinant KvBeta, 4-cyanobenzaldehyde reduction, at 10 µM, stronger effect = higher value
# Sequence of Voltage-gated potassium channel subunit beta-2 (Rattus norvegicus) (P62483 whole entry, looked up): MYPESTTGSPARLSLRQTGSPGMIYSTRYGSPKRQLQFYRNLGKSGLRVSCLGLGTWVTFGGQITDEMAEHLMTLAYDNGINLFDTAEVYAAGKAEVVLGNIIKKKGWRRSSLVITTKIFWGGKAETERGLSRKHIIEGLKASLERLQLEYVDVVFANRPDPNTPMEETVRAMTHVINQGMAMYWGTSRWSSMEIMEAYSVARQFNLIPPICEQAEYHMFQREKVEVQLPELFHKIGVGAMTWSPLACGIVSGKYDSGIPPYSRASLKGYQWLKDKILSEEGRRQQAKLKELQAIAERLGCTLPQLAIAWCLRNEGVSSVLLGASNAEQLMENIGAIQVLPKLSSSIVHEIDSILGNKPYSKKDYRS
# [5] = target: Voltage-gated potassium channel subunit beta-2 (Rattus norvegicus) (UniProt P62483); experiment: KvBeta positive modulators, primary screen, biochemical, NADPH fluorescence (AID 623;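 active means NADPH fluorescence slope more negative than the mean of all samples by about 3 SD, 99.7% confidence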;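 further: fluorescence intensity change per second fitted from 20 to 320 s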); conditions: Recombinant KvBeta, NADPH fluorescence decrease slope, 10 min; at 10 µM; stronger effect = lower value
# [6] = target: Muscarinic acetylcholine receptor M4 (Homo sapiens) (UniProt P08173); experiment: compounds altering M4/GIRK thallium flux, either direction, primary screen, M4 allosteric agonist project, cell-based, HEK293 M4/GIRK, BTC-AM (AID 625;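 active means fluorescence slope after compound addition differing from the mean of all tested samples at 99.7% confidence, mostly higher but some lower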;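 further: thallium influx through GIRK channels coupled to M4 in HEK293 cells with BTC-AM dye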); conditions: at 10 µM, actives lie on both sides
# Sequence of Muscarinic acetylcholine receptor M4 (Homo sapiens) (P08173 whole entry, looked up): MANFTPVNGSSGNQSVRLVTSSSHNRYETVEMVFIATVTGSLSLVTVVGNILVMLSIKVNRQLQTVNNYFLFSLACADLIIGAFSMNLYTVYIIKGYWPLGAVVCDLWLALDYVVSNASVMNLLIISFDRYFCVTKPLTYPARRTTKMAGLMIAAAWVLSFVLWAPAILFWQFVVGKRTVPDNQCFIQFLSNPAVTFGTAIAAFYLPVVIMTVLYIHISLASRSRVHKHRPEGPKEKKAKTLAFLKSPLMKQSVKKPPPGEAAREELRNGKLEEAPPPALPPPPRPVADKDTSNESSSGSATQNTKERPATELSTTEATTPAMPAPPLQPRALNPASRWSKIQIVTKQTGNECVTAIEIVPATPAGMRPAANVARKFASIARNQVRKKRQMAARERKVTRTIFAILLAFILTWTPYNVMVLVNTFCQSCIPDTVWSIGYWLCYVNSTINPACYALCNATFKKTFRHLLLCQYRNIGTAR
# Outline: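 assay system = HEK293 cells with M4 receptor and GIRK channels | medium = pH 7.3 thallium assay buffer | doses = 10 µM final, single point | timing = cells overnight at 37 °C, BTC-AM loading 1 h, reads 2 min total | signal = BTC-AM fluorescence, 1 Hz kinetic reads | read-out = post-addition slope, 15–24 s, of baseline-normalized fluorescence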
# [7] = inhibitors of Sendai virus-induced IRF3 signaling, primary screen, TLR/RLR signaling modifier project, cell-based, Sendai virus stimulus, luciferase, 10K MLSCN set (AID 602276;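 active means inhibition at or above 50% at 10 µM; inactive means inhibition below 50%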;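 further: firefly luciferase from ISG56 promoter only with Renilla not read in this screen; 0% = Sendai virus plus DMSO and 100% = medium plus DMSO without virus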); conditions: HEK293 RL24 IRF3 luciferase reporter, at 10 µM, stronger effect = higher value
# [8] = inhibitors of poly I:C-induced TLR3 signaling, primary screen, cell-based, poly I:C stimulus, luciferase, 10K MLSCN set (AID 602277); conditions: HEK293-TLR3 RL24 IRF3 luciferase reporter, at 10 µM, stronger effect = higher value
Compound,cell count [1],inhibition [1],inhibition of aggregation [2],nuclei count [2] [%],inhibition [3],nuclei count [3] [%],fluorescence slope [4],NADPH fluorescence slope [5],fluorescence slope [6],inhibition [7],inhibition [8]
COc1ccccc1N1CCN(C(=O)CSc2nc(-c3ccccc3)cc(=O)[nH]2)CC1,284,-10.5% (inactive),-9.2% (inactive),114,-30.1% (inactive),124,-0.509 (inactive),9.3e-06 (inactive),0.00621 (inactive),-1.48% (inactive),6.29% (inactive)
COc1cccc(-c2cc(C(=O)Nc3c(C)nn(Cc4ccccc4)c3C)no2)c1,438,-12.2% (inactive),-6.5% (inactive),105,41.8% (inactive),87,-0.249 (inactive),-2.3e-05 (inactive),0.00831 (inactive),0.514% (inactive),-23.3% (inactive)
COCCN(CC(=O)NC1CCCCC1)C(=O)CSc1nc2ccccc2o1,666,12.1% (inactive),3.4% (inactive),105,-28.2% (inactive),120,-0.469 (inactive),2.1e-05 (inactive),0.00558 (inactive),2.87% (inactive),18.7% (inactive)
Nc1nonc1NC(=O)CSc1nc2ccccc2s1,519,-8.4% (inactive),39.8% (active),61.2,-50.5% (inactive),103,-0.515 (inactive),-0.000124 (inactive),0.00565 (inactive),-7.11% (inactive),15.4% (inactive)
CN(CC(=O)Nc1ccccc1Cl)C(=O)COC(=O)CNC(=O)c1ccc(Br)o1,436,-13.1% (inactive),-3.1% (inactive),115,-13.8% (inactive),107,-0.607 (inactive),2.6e-05 (inactive),0.00546 (inactive),15.4% (inactive),30.4% (inactive)
CCOC(=O)c1[nH]c(C)c(C(=O)Nc2cc(OC)ccc2OC)c1C,671,-5.9% (inactive),-3.7% (inactive),2.5,-153% (inactive),111,-0.415 (inactive),4.7e-05 (inactive),0.00644 (inactive),30.4% (inactive),51.4% (active)
Cc1onc(-c2c(Cl)cccc2Cl)c1C(=O)NCCN1CCOCC1,548,5.1% (inactive),-1.4% (inactive),98.9,-48.2% (inactive),108,-0.471 (inactive),3e-06 (inactive),0.00527 (inactive),21.3% (inactive),16.3% (inactive)
CCCn1c(=O)c2ccccc2n2c(SCc3cc(=O)n4ccsc4n3)nnc12,556,-10.8% (inactive),-7% (inactive),90.4,-8.3% (inactive),136,-0.479 (inactive),1.9e-05 (inactive),0.00554 (inactive),1.22% (inactive),12% (inactive)
COC(=O)c1[nH]c2ccccc2c1NS(=O)(=O)c1ccc(OC)cc1OC,655,-11.9% (inactive),13% (inactive),103,-72% (inactive),118,-0.524 (inactive),-0.000111 (inactive),0.00563 (inactive),19.9% (inactive),37.3% (inactive)
CCOC(=O)c1sc(C)c2c1NC(C)(c1cccs1)NC2=O (centres undefined),674,-2% (inactive),-5.5% (inactive),104,-10.7% (inactive),101,-0.49 (inactive),1.8e-05 (inactive),0.00453 (inactive),5.21% (inactive),10.9% (inactive)
Cc1ccc(-n2ncc3c(Nc4c(C)n(C)n(-c5ccccc5)c4=O)ncnc32)c(C)c1,443,9.3% (inactive),6.8% (inactive),96.6,-81.8% (inactive),120,-0.538 (inactive),-2.2e-05 (inactive),0.0045 (inactive),13.9% (inactive),12.5% (inactive)
NC(=O)C1(N2CCCCC2)CCN(C2CC(=O)N(Cc3cccs3)C2=O)CC1 (centres undefined),378,-2.6% (inactive),5.2% (inactive),82.9,-117% (inactive),84.9,-0.458 (inactive),-3.2e-05 (inactive),0.00707 (inactive),10.3% (inactive),20.4% (inactive)
CC1Oc2ccccc2N(CC(=O)N(Cc2ccccc2)Cc2ccccn2)C1=O (centres undefined),640,-12.1% (inactive),-1.2% (inactive),106,81.9% (active),112,-0.297 (inactive),-8.9e-06 (inactive),0.00604 (inactive),-6.61% (inactive),-7.77% (inactive)
CCc1ncc(C(O)c2cccc(OC)c2OC)n1C (centres undefined),335,2.8% (inactive),7.4% (inactive),96.1,17.7% (inactive),126,-0.451 (inactive),-2.7e-05 (inactive),0.00484 (inactive),23.2% (inactive),24% (inactive)
